Consider 98 compounds from ChEMBL document CHEMBL4513216, “Probing the Open Global Health Chemical Diversity Library for Multistage-Active Starting Points for Next-Generation Antimalarials” (ACS Infect Dis, 2020).

A short description of this data set: Toxicity liver stage against HepG2, at 10uM. Format: cell-based. More on the design: test concentration 10 uM, cell line HepG2-A16-CD81EGFP. To be noted: human, HepG2-A16-CD81EGFP cells; read-out: INHIBITION
Put shortly: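 Uninfected HepG2-A16-CD81EGFP cells, 3 × 10^3 per well, 1536-well, plated on prespotted compound at 10 μM final, parasite-free screening media added to match infected plates; puromycin 10 μM positive, DMSO 0.5% negative; run in parallel with 48 h PbLuc assay at 37 °C, 5% CO2; viability by CellTiter-Glo luminescence, normalized to controls.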
Regarding `COc1ccc(Cl)cc1Nc1nc(N)c(C(C)=O)s1`, the cytotoxicity at 10 µM was found to be 2.52%.

`COCCNC(=O)CNC(=O)c1nc(Cc2c(Cl)cccc2Cl)no1`: the cytotoxicity at 10 µM worked out at 5.64%.

As for `CC(C)n1nc(O)c2c1NC(=O)CSC2c1cnn(C)c1` (stereo not drawn), the cytotoxicity at 10 µM is -5.28%.

On to `CCS(=O)(=O)N1CC(c2nc(-c3cccs3)no2)C1`, for which the cytotoxicity at 10 µM is -7.3%.

In the case of `CCOc1ccccc1NC(=O)NCC(C)(O)CCSC` (stereo not drawn), the cytotoxicity at 10 µM is -6.14%.

`COCC(=O)N1CC[C@H]2C[C@@H](c3nnc(C4CC4)o3)O[C@@H]2C1`: the cytotoxicity at 10 µM is -6.77%.

With `COc1ccc(Nc2nc3c(C)nn(C)c3c(=O)n2C)cc1`, the cytotoxicity at 10 µM is -0.103%.

Regarding `O=C(c1cccnc1)N1CCCC(c2ccnc3nccn23)C1` (stereo not drawn), the cytotoxicity at 10 µM amounted to 6.2%.

In the case of `CC(=O)N1CCC(C)(c2cc(C(=O)NCC3CC3)nc(C)n2)CC1`, the cytotoxicity at 10 µM turned out to be 2.87%.

Take `COCCN1CCC(C)(c2cc(O)[nH]n2)CC1`: the cytotoxicity at 10 µM stood at 2.02%.

Turning to `Cc1ncc(CN)c(-c2cn(C)c3ccccc23)n1`, the cytotoxicity at 10 µM turned out to be 2.97%.

For the compound `Cc1ccc(C)c2c(C)c(C(=O)NCC[S+](C)[O-])[nH]c12` (stereo not drawn), the cytotoxicity at 10 µM came out at 3.03%.

Consider `Cc1ncc(CN(C)C)c(C2CCCN2c2ncccn2)n1` (stereo not drawn), for which the cytotoxicity at 10 µM was -0.6%.

As for `CC(C)(C)c1nc(CN(Cc2ccccc2Cl)C2CCCC2)no1`, the cytotoxicity at 10 µM was 3.25%.

For `CCc1ncc2c(n1)CN(CC1CCCCO1)CC2` (stereo not drawn), the cytotoxicity at 10 µM is -21.1%.

Turning to `Cc1ccc(CC(=O)NCC(O)c2ccc(Cl)cc2Cl)cn1` (stereo not drawn), the cytotoxicity at 10 µM was -10.1%.

`CC(C(=O)NC(C)(C)C)S(=O)(=O)Cc1noc(C(C)(C)C)n1` (stereo not drawn): the cytotoxicity at 10 µM is -10.8%.

`CN(CC(=O)N(C)C)Cc1ccc(C#N)cc1F`: the cytotoxicity at 10 µM was 6.56%.

Regarding `CC(NC(=O)c1cccc[n+]1[O-])C1CC1` (stereo not drawn), the cytotoxicity at 10 µM stood at 5.31%.

As for `CC1COCCN1C(=O)COc1ccc(Oc2ccccn2)cc1` (stereo not drawn), the cytotoxicity at 10 µM is -8.87%.

As for `O=C(CCc1ccc(OC(F)(F)F)cc1)N1CCCS1(=O)=O`, the cytotoxicity at 10 µM amounted to 3.42%.

`CCCNC(=O)CCNC(=O)N1CCC(=Cc2ccccc2)CC1`: the cytotoxicity at 10 µM was found to be 1.47%.

For the compound `O=C(N1CCN(c2ccccc2O)CC1)C1(O)Cc2ccccc2C1`, the cytotoxicity at 10 µM amounted to 0.0894%.

As to `COC1CCN(CCNC(=O)C2CCCCC2)CC1`, the cytotoxicity at 10 µM turned out to be 0.545%.

Turning to `Cc1ccccc1CS(=O)(=O)Cc1nc(C2CC2)no1`, the cytotoxicity at 10 µM came out at 4.49%.

With `O=C(COC1CCCC1)N1CCCN(c2ncccn2)CC1`, the cytotoxicity at 10 µM turned out to be 15.9%.

With `CCN(CC)C(=O)CCNC(=O)N(C)Cc1ccc(SC)c(OC)c1`, the cytotoxicity at 10 µM is -7.9%.

As to `CC(C)N1CCC(NC(=O)NC2CCOc3ccc(Br)cc32)CC1` (stereo not drawn), the cytotoxicity at 10 µM is -6.64%.

Turning to `CC(=O)NCCCNC(=O)Nc1ccccc1-n1nc(C)cc1C`, the cytotoxicity at 10 µM was found to be 6.57%.

Regarding `CN(Cc1cccc(C#N)c1)S(=O)(=O)N1CCOCC1`, the cytotoxicity at 10 µM was determined as 6.95%.

`O=C(Cc1csc(-c2ncccn2)n1)N1CCN2CCCCC2C1` (stereo not drawn): the cytotoxicity at 10 µM stood at 7.94%.

Turning to `Cc1nccn1-c1cc(CNC(=O)C2CCC(=O)NC2)ccn1` (stereo not drawn), the cytotoxicity at 10 µM amounted to 4.83%.

As to `Cc1nnc2ccc(N3CCC4(CCOC4)C3)nn12` (stereo not drawn), the cytotoxicity at 10 µM stood at 4.29%.

In the case of `CCC(=O)Nc1cc(Br)cn(C)c1=O`, the cytotoxicity at 10 µM is -1.34%.

Consider `O=C(NCCCc1cccs1)N1CCCCC1CCO` (stereo not drawn), for which the cytotoxicity at 10 µM came out at 6.06%.

As to `CC(C)C(C)NC(=O)CN1CCSCC1` (stereo not drawn), the cytotoxicity at 10 µM is -0.662%.

`CN(C)c1ccc(CCCNC(=O)NCC(O)c2ccsc2)cc1` (stereo not drawn): the cytotoxicity at 10 µM is -6.88%.

`CCOCCN1CCN(Cc2nnc(-c3ccco3)o2)CC1`: the cytotoxicity at 10 µM is -53.1%.

For `O=C(CCc1ccccn1)NCC(O)c1ccc(Cl)cc1Cl` (stereo not drawn), the cytotoxicity at 10 µM was 8.54%.

`COc1cccc(CNC(=O)Nc2ccc3[nH]nnc3c2)c1OC`: the cytotoxicity at 10 µM was 3.2%.

For `Cc1cc(=O)c(C(=O)Nc2cccc(CCN3CCCC3)c2)c[nH]1`, the cytotoxicity at 10 µM was 7.49%.

Regarding `Cn1cc(CNCCNC(=O)Cc2ccccc2)c(-c2cccnc2)n1`, the cytotoxicity at 10 µM amounted to 13.1%.

Consider `CCC1CCCN(S(=O)(=O)c2cnc3onc(C)c3c2)C1` (stereo not drawn), for which the cytotoxicity at 10 µM is 4.72%.

In the case of `CC(C)(CO)CCCNC(=O)NC1(c2ccccc2F)CC1`, the cytotoxicity at 10 µM is 9.08%.

As for `CN(C)C(=O)c1cccn1-c1ccc2c(c1)OCCO2`, the cytotoxicity at 10 µM came to 12.6%.

With `COCc1cccc(NC(=O)N(C)Cc2ncc(C)c(OC)c2C)c1`, the cytotoxicity at 10 µM was -1.01%.

For the compound `CCc1ccc(C(=O)O)cc1S(=O)(=O)Nc1ccc(=O)n(C)c1`, the cytotoxicity at 10 µM worked out at 11.7%.

In the case of `NS(=O)(=O)c1cnc(NCC2(c3ccccc3)CCC2)s1`, the cytotoxicity at 10 µM is -4.88%.

With `Cc1ccc2c(c1)OC(C)CN2C(=O)CCc1cscn1` (stereo not drawn), the cytotoxicity at 10 µM was -48.5%.

As to `CC(NCc1cccc(S(=O)(=O)N(C)C)c1)c1ccccn1` (stereo not drawn), the cytotoxicity at 10 µM is -10.5%.

Take `Cc1cccc(C(=O)N2CCn3cc(CNC(=O)CC4CC4)nc3C2)n1`: the cytotoxicity at 10 µM was -78.4%.

Consider `O=C(c1ccco1)N1CCCn2cnc(COCC3CC3)c2C1`, for which the cytotoxicity at 10 µM is -75.9%.

On to `CN1CCC(CNC(=O)c2ccc3cccc(Cl)c3n2)C1` (stereo not drawn), for which the cytotoxicity at 10 µM was -8.93%.

With `COC(=O)C1C=CCN1C(=O)c1cc(COc2ccccc2)[nH]n1` (stereo not drawn), the cytotoxicity at 10 µM is -4.45%.

Consider `O=C(O)c1ccccc1C1CCN(Cc2ccc(-c3cc[nH]n3)o2)C1` (stereo not drawn), for which the cytotoxicity at 10 µM was -10.2%.

As to `Cc1cnccc1N1CCN(C(=O)C2CC3(CCNCC3)CN2)CC1` (stereo not drawn), the cytotoxicity at 10 µM was -13.7%.

For `CCN(CC)C(=O)c1ccc(Cl)c(NC(=O)c2cc[nH]n2)c1`, the cytotoxicity at 10 µM amounted to 7.86%.

For `O=C(Cc1cccnc1)NC1CCCN(CCCc2ccccc2)C1` (stereo not drawn), the cytotoxicity at 10 µM worked out at 11.5%.

Consider `CNc1nc(C(=O)N2CCn3nc(C(=O)OC)cc3C2)cs1`, for which the cytotoxicity at 10 µM was -8.61%.

`CC(C)C(=O)N1CCC(CNc2nc(C(C)C)nc3c2cnn3C)CC1`: the cytotoxicity at 10 µM is -4.25%.

In the case of `O=C(C1CCCN(C2CCOCC2)C1)N1Cc2ccccc2C1` (stereo not drawn), the cytotoxicity at 10 µM was determined as 2.49%.

As to `COc1cc(C)cc(C(C(=O)O)N2CCN(C3CCCC3)CC2)c1OC` (stereo not drawn), the cytotoxicity at 10 µM is -4.27%.

As for `O=C(NC1CC1)C1CNCCN1C(=O)COc1ccc2c(c1)OCO2` (stereo not drawn), the cytotoxicity at 10 µM was -1.74%.

Take `CC(C)C1CN(C(=O)c2cc(=O)[nH]c(=O)[nH]2)CCC(=O)N1CC1CC1` (stereo not drawn): the cytotoxicity at 10 µM amounted to 1.08%.

On to `CCN(CC)C(=O)[C@@H]1C[C@H](N)CN1c1noc(-c2ccccc2)n1`, for which the cytotoxicity at 10 µM was -49.8%.

On to `O=C(c1cn(CCN2CCCCC2)nn1)N1CCCO1`, for which the cytotoxicity at 10 µM came to 5.87%.

With `CCc1cc(NCCN2CCNC2=O)n2nccc2n1`, the cytotoxicity at 10 µM is -3.04%.

Take `Cc1nonc1CN(C)Cc1nc(-c2cccc(F)c2F)oc1C`: the cytotoxicity at 10 µM was -2.71%.

Take `Cn1c(CN2CCOCC2)nnc1C1CCCN(CC(N)=O)C1` (stereo not drawn): the cytotoxicity at 10 µM amounted to 5.23%.

For `CC(=O)c1cc(CN2C[C@@H](CN3CCC(O)CC3)[C@@H](CO)C2)n(C)c1`, the cytotoxicity at 10 µM worked out at 7.58%.

Take `COc1ccc(F)c(CN2CC(=O)N(c3ccccc3C)CC2C)c1` (stereo not drawn): the cytotoxicity at 10 µM is -0.757%.

For the compound `O=C(COc1ccc2cccnc2c1)N1CCN[C@H]2CS(=O)(=O)C[C@H]21`, the cytotoxicity at 10 µM amounted to 7.98%.

Regarding `Nc1ccnc(C(=O)N2CCCC3(CCC(=O)N(C4CCCC4)C3)C2)c1` (stereo not drawn), the cytotoxicity at 10 µM is -19.8%.

Take `COc1cccc(-c2cc(NCC(=O)O)nc3[nH]ccc23)n1`: the cytotoxicity at 10 µM is 8.09%.

As for `Cc1cc(N(C)CCN(C)C)n2nc(C)cc2n1`, the cytotoxicity at 10 µM turned out to be 7.77%.

As to `COc1cc(N2CCC(c3nccn3Cc3ccccn3)CC2)ncn1`, the cytotoxicity at 10 µM is -14.2%.

Regarding `COC(=O)NCc1cc2n(n1)CCCN(C(C)=O)C2`, the cytotoxicity at 10 µM is -2.26%.

With `CN1CCCC1CNC(=O)CCCOc1cccc(Br)c1` (stereo not drawn), the cytotoxicity at 10 µM was -11.3%.

In the case of `Cn1ccnc1CC1CCCN(Cc2noc(C3CC3)n2)C1` (stereo not drawn), the cytotoxicity at 10 µM is -5.68%.

Consider `Cc1cccc(-n2c(C)cc(C(=O)NS(C)(=O)=O)c2C)c1`, for which the cytotoxicity at 10 µM is -4.08%.

As for `Cc1ccc(NC2CCN(C(=O)c3cc(C)sc3C)CC2)nn1`, the cytotoxicity at 10 µM is -5.59%.

Turning to `Fc1ccc(-c2nnc(CN3CCCC3Cn3cncn3)o2)cc1` (stereo not drawn), the cytotoxicity at 10 µM is -10.5%.

On to `Cc1cnc(CN(C)C2CCN(CCc3ccccn3)CC2)cn1`, for which the cytotoxicity at 10 µM was -12.1%.

For `COCCN1CCN(CCS(=O)(=O)C(F)(F)F)CC1C` (stereo not drawn), the cytotoxicity at 10 µM was -5.77%.

For the compound `Cc1cnn(CC2CCCN2Cc2nnc(Cc3ccccc3)o2)c1` (stereo not drawn), the cytotoxicity at 10 µM is -11.7%.

As to `Cc1cc(C2CCCN2Cc2ccn(C)c(=O)c2)no1` (stereo not drawn), the cytotoxicity at 10 µM was -9.03%.

Take `Cc1nc2ccccc2c(=O)n1CCC(=O)N1CCNC(=O)C1`: the cytotoxicity at 10 µM is -19%.

As for `c1ccc(-c2cnc(CN3CCn4c(nnc4C4CC4)C3)o2)cc1`, the cytotoxicity at 10 µM is -7.67%.

Take `CCOc1ncccc1NC(=O)NCC(O)c1ccccc1OC` (stereo not drawn): the cytotoxicity at 10 µM was -8.36%.

As to `Cc1ccc(C(=O)N2CCN(Cc3ccsc3)CC2)n1C`, the cytotoxicity at 10 µM amounted to 0.914%.

Turning to `CCc1nc(C2CCCN2C(=O)c2cc(C3CC3)[nH]n2)no1` (stereo not drawn), the cytotoxicity at 10 µM was found to be 1.03%.

Consider `CCOCCN1CCCC(c2cc(C(N)=O)[nH]n2)C1` (stereo not drawn), for which the cytotoxicity at 10 µM worked out at 3.78%.

As for `Cc1cnn(CC2CCCCN2C(=O)c2cc(C(N)=O)cs2)c1` (stereo not drawn), the cytotoxicity at 10 µM amounted to 2.02%.

As to `Cc1nc2ccccc2nc1CN1CCCC1Cn1cncn1` (stereo not drawn), the cytotoxicity at 10 µM was -1.28%.

Take `CN(Cc1ccsc1)C(=O)CS(=O)(=O)Cc1ccc(Cl)c(Cl)c1`: the cytotoxicity at 10 µM is -0.987%.

Turning to `O=C1NC2(CCN(C(=O)N3CCOCC3)CC2)CC1c1cccnc1` (stereo not drawn), the cytotoxicity at 10 µM was -128%.

For `Cc1ncccc1NC(=O)[C@@H]1C[C@@H]2CCN(Cc3cccs3)C[C@H]2O1`, the cytotoxicity at 10 µM was -72.9%.

On to `CSc1nc(N)cc(N2C[C@H]3CC[C@@H](C2)N(Cc2cscn2)C3=O)n1`, for which the cytotoxicity at 10 µM is -12%.
